Test results as given in ChEMBL document CHEMBL1125144, “5-[(Aminoalkyl)amino]imidazo[4,5,1-de]acridin-6-ones as a novel class of antineoplastic agents. Synthesis and biological activity” (J Med Chem, 1990).
Several values for one entry are separate records, joined by “and”; a condition that tells them apart may be missing. Equal entries are not always repeated.

Tests used:
P388 [1] = test: In vivo antitumor activity was determined against P 388 leukemia cells implanted (ip) in BDF1 mice at a dose of 25 mg/kg; assay type: functional, Mus musculus
In short: (§1)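 Groups of eight BDF1 mice received 10⁶ P388 cells ip on day 0. Control groups of 18 mice received saline. Read-out is T/C (%). T/C ≤85% is scored toxic and ≥125% significant activity. Some doses were repeated in an independent multidose assay.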

P388 [2] = test: In vivo antitumor activity was determined against P 388 leukemia cells implanted (ip) in BDF1 mice at a dose of 50 mg/kg; assay type: functional, Mus musculus; in short: as §1
HeLa = test: In vitro cytotoxic activity against HeLaS3 cells in tissue culture was determined; assay type: functional, cell-based; details: Homo sapiens
In short: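 HeLa S3 cells grown in tissue culture. Read-out is the concentration giving 50% inhibition. Significant cytotoxicity is defined as 50% inhibition at <1 µg/mL. Values are the mean of three independent experiments.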

P388 [3] = test: In vivo antitumor activity was determined against P 388 leukemia cells implanted (ip) in BDF1 mice at a dose of 100 mg/kg; assay type: functional, Mus musculus; in short: as §1
P388 [4] = test: In vivo antitumor activity was determined against P 388 leukemia cells implanted (ip) in BDF1 mice at a dose of 30 mg/kg; assay type: functional, Mus musculus; in short: as §1
P388 [5] = test: In vivo antitumor activity was determined against P 388 leukemia cells implanted (ip) in BDF1 mice at a dose of 90 mg/kg; assay type: functional, Mus musculus; in short: as §1
P388 [6] = test: In vivo antitumor activity was determined against P 388 leukemia cells implanted (ip) in BDF1 mice at a dose of 150 mg/kg; assay type: functional, Mus musculus; in short: as §1
P388 [7] = test: In vivo antitumor activity was determined against P 388 leukemia cells implanted (ip) in BDF1 mice a dose of 75 mg/kg; assay type: functional, Mus musculus; in short: as §1
P388 [8] = test: In vivo antitumor activity was determined against P 388 leukemia cells implanted (ip) in BDF1 mice at a dose of 60 mg/kg; assay type: functional, Mus musculus; in short: as §1
P388 [9] = test: In vivo antitumor activity was determined against P 388 leukemia cells implanted (ip) in BDF1 mice at a dose of 75; assay type: functional, Mus musculus; in short: as §1
P388 [10] = test: In vivo antitumor activity was determined against P 388 leukemia cells implanted (ip) in BDF1 mice at a dose of 75 mg/kg; assay type: functional, Mus musculus; in short: as §1
P388 [11] = test: In vivo antitumor activity was determined against P 388 leukemia cells implanted (ip) in BDF1 mice at a dose of 175 mg/kg; assay type: functional, Mus musculus; in short: as §1

Structure (SMILES)	IC50 (HeLa) [µg/mL]	other results
CN(C)CCNc1ccc([N+](=O)[O-])c2nc3ccccc3c(O)c12.Cl	0.15	T/C (P388 [1]; 25 mg/kg): 160% and 166%; T/C (P388 [2]): 185%
CC(=O)Nc1ccc(NCCCN(C)C)c2c(O)c3ccccc3nc12.Cl.Cl	> 5	
CN(C)CCCCCNc1ccc2ncn3c4ccccc4c(=O)c1c23.Cl.Cl	0.5	T/C (P388 [3]): 110%
CN(C)CCCNc1ccc2nc(-c3ccccc3)n3c4ccccc4c(=O)c1c23.Cl.Cl	0.28	T/C (P388 [4]): 110%
CCc1nc2ccc(NCCCN(C)C)c3c(=O)c4ccccc4n1c23.Cl.Cl	0.25	T/C (P388 [5]): 130%
CN(C)CCNc1ccc(N)c2nc3ccccc3c(O)c12.Cl.Cl	2.93	T/C (P388 [3]): <85%
CN(C)CCCNc1ccc(N)c2nc3ccccc3c(O)c12.Cl.Cl	0.25	T/C (P388 [1]): <85%
CN(C)CCCCCNc1ccc(N)c2nc3ccccc3c(O)c12.Cl.Cl	1.05	
Cc1nc2ccc(NCCCN(C)C)c3c(=O)c4ccccc4n1c23.Cl.Cl	0.11	T/C (P388 [6]): 122%
CC(=O)Nc1ccc(NCCN(C)C)c2c(O)c3ccccc3nc12.Cl.Cl	> 5	T/C (P388 [7]): 137%
CN(C)CCNc1ccc2nc(-c3ccccc3)n3c4ccccc4c(=O)c1c23.Cl.Cl	0.43	T/C (P388 [2]): 150%
CN(C)CCCCCNc1ccc([N+](=O)[O-])c2nc3ccccc3c(O)c12.Cl	0.13	T/C (P388 [8]): 144%
CN(C)CCCNc1ccc([N+](=O)[O-])c2nc3ccccc3c(O)c12.Cl	0.04	T/C (P388 [3]): 189%; T/C (P388 [9]): 190%
CC(C)c1nc2ccc(NCCN(C)C)c3c(=O)c4ccccc4n1c23.Cl.Cl	0.37	T/C (P388 [6]): 166%
CCCCCCCCc1nc2ccc(NCCN(C)C)c3c(=O)c4ccccc4n1c23.Cl.Cl	0.2	T/C (P388 [10]): <85%
CCCc1nc2ccc(NCCN(C)C)c3c(=O)c4ccccc4n1c23.Cl.Cl	0.2	T/C (P388 [11]): 211% and 233%
Cc1nc2ccc(NCCN(C)C)c3c(=O)c4ccccc4n1c23.Cl.Cl	0.05	T/C (P388 [2]; 50 mg/kg): 190% and 230%
CN(C)CCNc1ccc2ncn3c4ccccc4c(=O)c1c23.Cl.Cl	0.06	T/C (P388 [1]; 25 mg/kg): 180% and 188%
CCc1nc2ccc(NCCN(C)C)c3c(=O)c4ccccc4n1c23.Cl.Cl	0.11	T/C (P388 [3]): 200%
CN(C)CCCNc1ccc2ncn3c4ccccc4c(=O)c1c23.Cl.Cl	0.15	T/C (P388 [3]; 100 mg/kg): 133% and 120%
